Test results as given in ChEMBL document CHEMBL1156702, “Synthesis and molecular modelling of unsaturated exomethylene pyranonucleoside analogues with antitumor and antiviral activities” (Eur J Med Chem, 2008).

What was measured:
[1] = Cytotoxicity against human H4 cells after 72 hrs; assay type: cell-based
Summary of the method: (§1)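 Cells kept in DMEM with 5% foetal calf serum, L-glutamine, penicillin/streptomycin at 37 °C, 5% CO2. Seeded cells exposed to 3-fold serial dilutions (starting 0.5 mg/mL; DMSO stock, final DMSO <0.1%) for 72 h at 37 °C. Treated wells (n=2) compared with controls (n=24). CC50 taken from concentration-effect curve.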

[2] = Cytotoxicity against human Caco-2 cells after 72 hrs; assay type: cell-based; summary of the method: as §1
[3] = Ratio of CC50 for human Caco-2 cells to IC50 for rotavirus RF assessed by inhibition of infectivity following virus attachment

Row | Structure (SMILES) | CC50 at 72 h [1] | CC50 at 72 h [2] | Ratio CC50/IC50 [3]
1 | C=C1[C@@H](CO)O[C@H](n2ccc(=O)[nH]c2=O)[C@@H](O)[C@H]1O | 1.85 mM |  | 
2 | C=C1C=C[C@@H](n2ccc(=O)[nH]c2=O)O[C@@H]1COC(c1ccccc1)(c1ccccc1)c1ccccc1 | 1.04 mM |  | 
3 | C=C1C=C[C@@H](n2ccc(=O)[nH]c2=O)O[C@@H]1CO | 2.12 mM |  | 
4 | O=C1C=C[C@@H](n2ccc(=O)[nH]c2=O)O[C@@H]1CO | 2.1 mM |  | 
5 | Cc1cn([C@H]2C[C@H](N=[N+]=[N-])[C@@H](CO)O2)c(=O)[nH]c1=O [ZIDOVUDINE] |  | 0.0561 mM | 2.5
